The results in this text go back to ChEMBL document CHEMBL1133857, “Beta 3 agonists. Part 1: evolution from inception to BMS-194449” (Bioorg Med Chem Lett, 2001).

Test [1] deals with Beta-2 adrenergic receptor and beta-3 adrenergic receptor (Homo sapiens) (UniProt P07550+P13945). As to the kind of experiment: Selectivity as the ratio of Ki of beta-2 adrenergic receptor to the Ki of beta-3 adrenergic receptor. The test is classed as protein assay. The procedure, abridged: (§1)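 Ki at human β1, β2 and β3 adrenergic receptors measured by binding to membranes prepared from CHO cells transfected with each human receptor. Selectivity is expressed as the ratio of β1 or β2 Ki to β3 Ki.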

The target of test [2] is Beta-1 adrenergic receptor (Cavia porcellus) (UniProt B0FL73). Kind of test: Intrinsic activity as the acceleration in contraction of spontaneously beating guinea pig atria relative to that induced by isoproterenol. The test is classed as functional.
The target of test [3] is T1, Beta-3 adrenergic receptor (Homo sapiens, UniProt P13945). As to the kind of experiment: Binding affinity against CHO cells transfected with human beta-3 adrenergic receptor in the presence of [125I]iodocyanopindolol. In kind it is cell-based. The procedure, abridged: as §1
Target sequence in this assay (P13945 whole entry): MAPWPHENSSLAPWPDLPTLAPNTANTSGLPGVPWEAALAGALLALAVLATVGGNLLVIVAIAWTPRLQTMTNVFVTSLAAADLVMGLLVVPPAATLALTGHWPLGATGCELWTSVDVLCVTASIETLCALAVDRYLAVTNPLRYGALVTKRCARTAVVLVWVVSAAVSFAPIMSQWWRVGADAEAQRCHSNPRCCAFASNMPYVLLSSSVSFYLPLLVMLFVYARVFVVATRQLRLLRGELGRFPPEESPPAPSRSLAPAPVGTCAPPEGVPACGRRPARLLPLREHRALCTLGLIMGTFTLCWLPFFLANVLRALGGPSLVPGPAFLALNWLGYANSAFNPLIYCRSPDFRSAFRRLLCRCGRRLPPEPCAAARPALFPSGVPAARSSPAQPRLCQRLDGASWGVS
In test [4] the target is T1, Beta-3 adrenergic receptor. Kind of test: Human beta-3 adrenergic receptor agonist activity by measurement of cAMP accumulation levels in CHO membranes expressing human beta-3 receptor. In kind it is functional, cell membranes. The procedure, abridged: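 β3 intrinsic activity (% activation) measured in membranes from CHO cells transfected with human β3 adrenergic receptor.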
Target sequence in this assay (P13945 whole entry, looked up): as the sequence (P13945 whole entry) above

In test [5] the target is Adrenergic receptor beta; ADRB1 & ADRB3 (Homo sapiens) (UniProt P08588+P13945). As to the kind of experiment: Selectivity measured as the ratio of Ki of Beta-1 Adrenergic receptor to the Ki of Beta-3 Adrenergic receptor. The test is classed as protein assay. The procedure, abridged: as §1
Chain of Adrenergic receptor beta; ADRB1 & ADRB3 (Homo sapiens) (P08588 whole entry, looked up): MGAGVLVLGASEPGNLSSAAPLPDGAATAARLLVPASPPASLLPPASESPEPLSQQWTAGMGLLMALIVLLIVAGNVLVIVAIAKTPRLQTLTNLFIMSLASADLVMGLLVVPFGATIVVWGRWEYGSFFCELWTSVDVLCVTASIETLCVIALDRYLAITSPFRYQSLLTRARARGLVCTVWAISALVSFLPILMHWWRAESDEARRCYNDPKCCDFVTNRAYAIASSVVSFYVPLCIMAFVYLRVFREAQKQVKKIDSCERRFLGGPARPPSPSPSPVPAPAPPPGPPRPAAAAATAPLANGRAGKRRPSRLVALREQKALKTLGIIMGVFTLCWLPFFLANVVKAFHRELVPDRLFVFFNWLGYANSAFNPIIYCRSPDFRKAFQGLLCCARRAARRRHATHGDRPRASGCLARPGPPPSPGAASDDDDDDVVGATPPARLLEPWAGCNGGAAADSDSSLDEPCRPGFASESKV
Chain of Adrenergic receptor beta; ADRB1 & ADRB3 (Homo sapiens) (P13945 whole entry, looked up): as the sequence (P13945 whole entry) above

Chain of Beta-1 adrenergic receptor (Cavia porcellus) (B0FL73 1-467): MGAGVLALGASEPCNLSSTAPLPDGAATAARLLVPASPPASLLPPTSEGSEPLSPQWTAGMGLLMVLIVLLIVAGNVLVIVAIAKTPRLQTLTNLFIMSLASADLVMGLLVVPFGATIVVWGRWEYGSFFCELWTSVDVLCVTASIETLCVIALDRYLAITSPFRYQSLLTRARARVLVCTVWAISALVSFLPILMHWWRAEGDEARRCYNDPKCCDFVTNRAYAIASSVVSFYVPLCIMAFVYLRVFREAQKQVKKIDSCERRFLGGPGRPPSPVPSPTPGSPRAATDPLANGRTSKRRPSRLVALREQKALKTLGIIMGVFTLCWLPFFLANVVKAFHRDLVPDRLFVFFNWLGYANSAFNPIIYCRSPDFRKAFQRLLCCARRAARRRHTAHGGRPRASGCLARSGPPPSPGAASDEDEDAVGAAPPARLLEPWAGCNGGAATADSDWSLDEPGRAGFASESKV

Regarding `CC(=O)Nc1ccc(C(NC[C@H](O)c2ccc(O)c(NS(C)(=O)=O)c2)c2ccc(NC(C)=O)cc2)cc1`, the Selectivity in test [1] is 3; in test [5], 17. The Intrinsic activity in test [2] came out at 88%; in test [4], 96%. In test [3], the Ki was found to be 300 nM.
